Measured values taken from ChEMBL document CHEMBL4689842, “EUbOPEN Chemogenomics Library wave 1” (2021).

Test system: HEK-293T
Assay: Multiplex assay against HEK293T;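 for Population Tubulin-Different-Phenotype (%): share of the cells with healthy nuclei that show this phenotype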
Format: toxicity, cell-based
Conditions: human
How it was run: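 On a CQ1 microscope at 37°C and 5% CO2, live cells were imaged after compound addition. They had been stained at seeding with Hoechst33342, BioTracker Green Microtubule Cytoskeleton Dye, MitoTracker Red and Annexin V Alexa Fluor 680. CellPathfinder machine-learning gating assigned cells to Hoechst high-intensity objects or normal cells, normal cells to healthy, pyknosed or fragmented nuclei, and pyknosed cells to mitotic or apoptotic. Tubulin, mitochondrial-mass and membrane-permeability phenotypes are per cents of healthy-nucleus cells.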

[1] = 12 h, 1 µM, compound concentration 1 uM, replicate 1
[2] = 12 h, 1 µM, compound concentration 1 uM, replicate 2
[3] = 12 h, 10 µM, compound concentration 10 uM, replicate 1
[4] = 12 h, 10 µM, compound concentration 10 uM, replicate 2
[5] = 24 h, 1 µM, compound concentration 1 uM, replicate 1
[6] = 24 h, 1 µM, compound concentration 1 uM, replicate 2
[7] = 24 h, 10 µM, compound concentration 10 uM, replicate 1
[8] = 24 h, 10 µM, compound concentration 10 uM, replicate 2
[9] = 48 h, 1 µM, compound concentration 1 uM, replicate 1
[10] = 48 h, 1 µM, compound concentration 1 uM, replicate 2
[11] = 48 h, 10 µM, compound concentration 10 uM, replicate 1
[12] = 48 h, 10 µM, compound concentration 10 uM, replicate 2

With `CCOc1cc2ncc(C#N)c(Nc3ccc(OCc4ccccn4)c(Cl)c3)c2cc1NC(=O)/C=C/CN(C)C` [NERATINIB] the “Population Apoptotic (%)” value [1] was 50%, the “Population Fragmented Nuclei (%)” value [1] was 20% and the “Population Healthy Nuclei (%)” value [1] was 24%. For the same compound, the “Population Hoechst High Intensity Objects (%)” value [1] was 20%, the “Population Membrane Permeable-Phenotype (%)” value [1] was 0% and the “Population Mitochondria Different-Phenotype (%)” value [1] was 85%. For the same compound, the “Population Mitotic Cells (%)” value [1] was 50%, the “Population Normal (%)” value [1] was 79% and the “Population Pyknosed Nuclei (%)” value [1] was 55%. For the same compound, the “Population Tubulin-Different-Phenotype (%)” value [1] was 55%, the “Total Cell Count” value [1] was 254 and the “Population Apoptotic (%)” value [2] was 21%. The “Population Fragmented Nuclei (%)” value [2] was 25%, the “Population Healthy Nuclei (%)” value [2] was 46% and the “Population Hoechst High Intensity Objects (%)” value [2] was 19%. The “Population Membrane Permeable-Phenotype (%)” value [2] was 3%, the “Population Mitochondria Different-Phenotype (%)” value [2] was 15% and the “Population Mitotic Cells (%)” value [2] was 78%. The “Population Normal (%)” value [2] was 80%, the “Population Pyknosed Nuclei (%)” value [2] was 27% and the “Population Tubulin-Different-Phenotype (%)” value [2] was 15%. The “Total Cell Count” value [2] was 471, the “Population Apoptotic (%)” value [3] was 43% and the “Population Fragmented Nuclei (%)” value [3] was 25%. The “Population Healthy Nuclei (%)” value [3] was 52%, the “Population Hoechst High Intensity Objects (%)” value [3] was 29% and the “Population Mitochondria Different-Phenotype (%)” value [3] was 22%. The “Population Mitotic Cells (%)” value [3] was 56%, the “Population Normal (%)” value [3] was 70% and the “Population Pyknosed Nuclei (%)” value [3] was 21%. For the same compound, the “Population Tubulin-Different-Phenotype (%)” value [3] was 23%, the “Total Cell Count” value [3] was 1420 and the “Population Apoptotic (%)” value [4] was 33%. For the same compound, the “Population Fragmented Nuclei (%)” value [4] was 30%, the “Population Healthy Nuclei (%)” value [4] was 50% and the “Population Hoechst High Intensity Objects (%)” value [4] was 27%. The “Population Membrane Permeable-Phenotype (%)” value [4] was 3%, the “Population Mitochondria Different-Phenotype (%)” value [4] was 11% and the “Population Mitotic Cells (%)” value [4] was 66%. For the same compound, the “Population Normal (%)” value [4] was 72%, the “Population Pyknosed Nuclei (%)” value [4] was 18% and the “Population Tubulin-Different-Phenotype (%)” value [4] was 15%. For the same compound, the “Total Cell Count” value [4] was 844, the “Population Apoptotic (%)” value [5] was 55% and the “Population Fragmented Nuclei (%)” value [5] was 19%. For the same compound, the “Population Healthy Nuclei (%)” value [5] was 20%, the “Population Hoechst High Intensity Objects (%)” value [5] was 20% and the “Population Membrane Permeable-Phenotype (%)” value [5] was 2%. For the same compound, the “Population Mitochondria Different-Phenotype (%)” value [5] was 80%, the “Population Mitotic Cells (%)” value [5] was 44% and the “Population Normal (%)” value [5] was 79%. The “Population Pyknosed Nuclei (%)” value [5] was 59%, the “Population Tubulin-Different-Phenotype (%)” value [5] was 61% and the “Total Cell Count” value [5] was 262. The “Population Apoptotic (%)” value [6] was 20%, the “Population Fragmented Nuclei (%)” value [6] was 26% and the “Population Healthy Nuclei (%)” value [6] was 50%. The “Population Hoechst High Intensity Objects (%)” value [6] was 16%, the “Population Mitochondria Different-Phenotype (%)” value [6] was 24% and the “Population Mitotic Cells (%)” value [6] was 80%. The “Population Normal (%)” value [6] was 83%, the “Population Pyknosed Nuclei (%)” value [6] was 22% and the “Population Tubulin-Different-Phenotype (%)” value [6] was 24%. The “Total Cell Count” value [6] was 531, the “Population Apoptotic (%)” value [7] was 50% and the “Population Fragmented Nuclei (%)” value [7] was 25%. The “Population Healthy Nuclei (%)” value [7] was 50%, the “Population Hoechst High Intensity Objects (%)” value [7] was 30% and the “Population Membrane Permeable-Phenotype (%)” value [7] was 1%. The “Population Mitochondria Different-Phenotype (%)” value [7] was 19%, the “Population Mitotic Cells (%)” value [7] was 49% and the “Population Normal (%)” value [7] was 69%. The “Population Pyknosed Nuclei (%)” value [7] was 23%, the “Population Tubulin-Different-Phenotype (%)” value [7] was 19% and the “Total Cell Count” value [7] was 1427. The “Population Apoptotic (%)” value [8] was 42%, the “Population Fragmented Nuclei (%)” value [8] was 31% and the “Population Healthy Nuclei (%)” value [8] was 49%. For the same compound, the “Population Hoechst High Intensity Objects (%)” value [8] was 25%, the “Population Membrane Permeable-Phenotype (%)” value [8] was 0% and the “Population Mitochondria Different-Phenotype (%)” value [8] was 12%. The “Population Mitotic Cells (%)” value [8] was 57%, the “Population Normal (%)” value [8] was 74% and the “Population Pyknosed Nuclei (%)” value [8] was 18%. The “Population Tubulin-Different-Phenotype (%)” value [8] was 14%, the “Total Cell Count” value [8] was 857 and the “Population Apoptotic (%)” value [9] was 62%. For the same compound, the “Population Fragmented Nuclei (%)” value [9] was 23%, the “Population Healthy Nuclei (%)” value [9] was 17% and the “Population Hoechst High Intensity Objects (%)” value [9] was 23%. The “Population Membrane Permeable-Phenotype (%)” value [9] was 2%, the “Population Mitochondria Different-Phenotype (%)” value [9] was 56% and the “Population Mitotic Cells (%)” value [9] was 37%. For the same compound, the “Population Normal (%)” value [9] was 76%, the “Population Pyknosed Nuclei (%)” value [9] was 58% and the “Population Tubulin-Different-Phenotype (%)” value [9] was 29%. For the same compound, the “Total Cell Count” value [9] was 277, the “Population Apoptotic (%)” value [10] was 17% and the “Population Fragmented Nuclei (%)” value [10] was 21%. For the same compound, the “Population Healthy Nuclei (%)” value [10] was 62%, the “Population Hoechst High Intensity Objects (%)” value [10] was 15% and the “Population Mitochondria Different-Phenotype (%)” value [10] was 14%. The “Population Mitotic Cells (%)” value [10] was 82%, the “Population Normal (%)” value [10] was 84% and the “Population Pyknosed Nuclei (%)” value [10] was 16%. The “Population Tubulin-Different-Phenotype (%)” value [10] was 27%, the “Total Cell Count” value [10] was 609 and the “Population Apoptotic (%)” value [11] was 52%. The “Population Fragmented Nuclei (%)” value [11] was 29%, the “Population Healthy Nuclei (%)” value [11] was 46% and the “Population Hoechst High Intensity Objects (%)” value [11] was 32%. For the same compound, the “Population Membrane Permeable-Phenotype (%)” value [11] was 0%, the “Population Mitochondria Different-Phenotype (%)” value [11] was 15% and the “Population Mitotic Cells (%)” value [11] was 47%. For the same compound, the “Population Normal (%)” value [11] was 67%, the “Population Pyknosed Nuclei (%)” value [11] was 23% and the “Population Tubulin-Different-Phenotype (%)” value [11] was 16%. For the same compound, the “Total Cell Count” value [11] was 1487, the “Population Apoptotic (%)” value [12] was 42% and the “Population Fragmented Nuclei (%)” value [12] was 32%. The “Population Healthy Nuclei (%)” value [12] was 51%, the “Population Hoechst High Intensity Objects (%)” value [12] was 24% and the “Population Mitochondria Different-Phenotype (%)” value [12] was 16%. For the same compound, the “Population Mitotic Cells (%)” value [12] was 58%, the “Population Normal (%)” value [12] was 75% and the “Population Pyknosed Nuclei (%)” value [12] was 16%. For the same compound, the “Population Tubulin-Different-Phenotype (%)” value [12] was 21% and the “Total Cell Count” value [12] was 828.
